From PubChem
Rows were chosen to be rich in hits. Some 2.5% of all compounds tested hit in one or more screens of this group.
HCV NS3 hel inh – HCV NS3 helicase inhibition. 0.56% of 290,000 active. AID 1800. inhibition, % at 10.9 µM. NS3 helicase DNA unwinding, Cy5 molecular beacon fluorescence;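 active means inhibition above the mean of all tested compounds plus 3 SD, set per campaign, cut at about 35% in these data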;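 further: 0% = DMSO wells and 100% = thioflavine S control wells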
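Test system: hepatitis C virus NS3 helicase domain fragment enzyme. Also added: annealed dual-labelled DNA beacon duplex, ATP-started. Timing: 60 min unwinding reaction at 25 °C after ATP addition. Technique: Cy5 fluorescence. Measure: % inhibition of unwinding.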
DNMT1 block – inhibitors of human DNMT1; DNMT1 molecular beacon, Hinp1I cleavage, fluorescence; P26358; inhibition (reported as % activation of signal), % at 10 µM; 0.83% of 360,000 active; in the data active means inhibition above about 50%
SUMO1 PPI mod – alters human SUMO1 binding to SIM partners | SUMO1 binding to a labelled peptide, TR-FRET, 1 h | inhibition, % at 20 µM | 0.33% of 360,000 active; in the data active means inhibition above about 37%
DSG3 Ab inh – inhibitors of pemphigus antibody binding to human desmoglein-3; P32926; DSG3-coupled beads, scFv-anti-DSG3-GFP binding, flow cytometry; stronger effect = lower value; binding (percent of control), % at 10 µM; 0.48% of 310,000 active; AID 588358;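 active means binding more than 3 SD below its plate's average and above zero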;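 further: hits lower antibody fragment binding to DSG3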
UHRF1 binding – UHRF1 methyl-DNA binding inhibition. inhibition, % at 4.4 µM. Q96T88. 0.75% of 370,000 active. UHRF1 binding to methylated oligo, TR-FRET; in the data active means inhibition above about 21%;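 further: UHRF1 SRA domain binding a hemimethylated CpG hairpin DNA probe; 0% = median of test compound wells and 100% = reference inhibitor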
MBD2 DNA inh – MBD2-methylated oligo binding inhibition; inhibition, % at 4.4 µM; 0.31% of 370,000 active; TR-FRET, MBD2 binding to methylated oligonucleotide; AID 686964; Q9UBB5; in the data active means inhibition above about 13%
* = called active by the depositor; nt = no result shown; ! = not confirmed by another sample.

SMILES | HCV NS3 hel inh | DNMT1 block | SUMO1 PPI mod | DSG3 Ab inh | UHRF1 binding | MBD2 DNA inh
C/C(N)=C(/C#N)C(=O)CSc1nnc(-c2ccc(OC(F)F)cc2)o1 | 3 | 5 | 10 | 80*! | -2 | -4
COc1ccc(C(=O)/C=C/Nc2ccc(S(N)(=O)=O)cc2)cc1OC | -4 | -1 | -21 | 71* | -2 | 1
COC(=O)c1ccc2nc(-c3ccc(C#N)cc3)c(Cc3ccsc3)n2c1 | nt | nt | 0 | nt | 22* | 5
COc1ccc(Cl)cc1NC(=O)CSc1nnc(CNC(=O)c2ccco2)o1 | 1 | 9 | 3 | 96 | 22* | 0
COc1ccc(Cc2nnc(N/N=C/c3ccc(N(C)C)cc3)[nH]c2=O)cc1OC | 0 | -6 | -5 | 77* | 0 | 5
COc1ccc(C=NOCC(=O)OCC(=O)Nc2ccc(OC)cc2)cc1 | nt | -1 | -2 | 105 | 29* | -2
CCCCCCc1cc2cc(-c3nnc(-c4ccccc4O)o3)c(=O)oc2cc1O | -12 | 87* | 8 | 113 | -2 | 2
CCN1CCN(C(=S)c2ccc(Cl)c(Cl)c2)CC1 | -4 | 2 | 1 | 98 | 6 | -2
NC(=O)c1ccc(N=Nc2c(O)c3ccccc3[nH]c2=O)cc1 | 2 | nt | nt | nt | nt | nt
C/C(=N\NC(=O)CNC(=O)c1ccc(F)cc1)c1ccco1 | 2 | 5 | -8 | 96 | -2 | 0
CCCCc1nc(Cl)c(C#N)c2c1CCC2 | -11 | 1 | 2 | 103 | 1 | 3
CN1C(=O)C2(c3ccccc31)N(C)CC(c1ccccn1)C21SC(=S)N(Cc2ccco2)C1=O (stereo not given) | 0 | -5 | -6 | 106 | 1 | -6
CC(=O)N1CCCN(C(=O)CCn2nnc3ccccc32)CC1 | nt | nt | nt | nt | 91* | -2
Cc1cc2ncc(-c3ccc(Cl)cc3)c(N)n2n1 | -5 | -2 | 2 | 99 | -3 | 1
CCNC(=O)C1(C)CCN(Cc2ccc(C(F)(F)F)cc2)C1 (stereo not given) | nt | 1 | 2 | nt | 0 | 0
COc1ccc(Nc2ncnc3c2cnn3-c2cccc(C)c2)cc1OC | nt | 0 | 1 | 34* | -1 | 0
O=C(CN1C(=O)S/C(=C\c2ccc(F)cc2)C1=O)NC1C=CS(=O)(=O)C1 (stereo not given) | -2 | 2 | -30 | nt | 3 | -8
COc1ccc(CCN2CC(C(=O)OC(C)C(=O)Nc3ccc(NC(C)=O)cc3)CC2=O)cc1OC (stereo not given) | nt | -7 | 0 | 108 | 0 | -7
c1ccc(OCCn2cnc3ccccc32)cc1 | 0 | 0 | 3 | 126 | -2 | 4
O=C(OCCOCCN=C1NS(=O)(=O)c2ccccc21)c1ccc(F)cc1 | -5 | -1 | 4 | 48* | -3 | -4
Oc1ccccc1Oc1ncc(Br)c(Cl)n1 | 14 | 2 | 6 | 101 | 22* | 8
COCc1ccc(C(=O)N2CCCC(Nc3ccc4c(c3)OCCO4)C2)o1 (stereo not given) | -4 | -1 | 1 | 91 | 21* | 10
O=C(COC(=O)c1ccccc1OC(F)F)Nc1ccc2[nH]c(=O)[nH]c2c1 | nt | -10 | 40* | 93 | 1 | 1
COc1ccc(N2CCN(S(=O)(=O)CCNC(=O)COc3cccc(OC)c3)CC2)cc1 | -2 | -4 | 0 | 54* | 0 | -4
O=C(Cn1nnc(-c2ccccc2)n1)N/N=C/c1cc([N+](=O)[O-])c(Cl)cc1Cl | 1 | 4 | 0 | 74* | -8 | -6
SMILES | HCV NS3 hel inh | DNMT1 block | SUMO1 PPI mod | DSG3 Ab inh | UHRF1 binding | MBD2 DNA inh
O=c1cc(-c2ccc(O)cc2)oc2c(-c3c(O)cc(O)c4c(=O)cc(-c5ccc(O)cc5)oc34)c(O)cc(O)c12 | nt | -6 | 14 | 105 | 0 | 1
C=CCN(CC=C)C(=O)c1cc(Cl)ccc1[N+](=O)[O-] | 6 | 1 | -22 | 100 | 0 | -2
CCOc1cc(C2C3=C(CC(C)(C)CC3=O)OC3=C2C(=O)CC(C)(C)C3)cc([N+](=O)[O-])c1O | 18 | 1 | -9 | 102 | 1 | -1
O=C(CN1C(=O)NC2(CCOc3ccccc32)C1=O)c1ccc(Cl)s1 (stereo not given) | nt | -4 | -5 | 101 | 2 | 4
COCCn1c(C)cc(C(=O)COc2nc3ccccc3nc2C)c1C | 4 | 1 | -12 | nt | 3 | -8
O=c1ccn([C@@H]2O[C@H](CNCc3cccc4c3sc3ccccc34)[C@@H](O)[C@H]2O)c(=O)[nH]1 | nt | 4 | 0 | nt | 1 | 0
CCOc1ccc(Nc2ncnc3c2cnn3-c2ccccc2)cc1 | -2 | 1 | 2 | 48* | 0 | -4
Cc1ccc(C(=O)c2ccc([N+](=O)[O-])cc2)cc1 | -1 | 2 | -31 | 84 | -1 | -1
CC(CCC(=O)NN)C1CCC2C3CCC4CC(O)CCC4(C)C3CCC12C (stereo not given) | nt | -8 | 9 | 95 | -1 | 0
CCN1C(=O)c2cccc3c(N)ccc(c23)C1=O | 9 | 124* | -105 | 93 | -299 | -92
CC1=C(C(=O)N2CCOCC2)C(c2ccc(OC(F)F)cc2)NC(=S)N1c1ccccc1 (stereo not given) | 10 | 0 | 1 | 116 | 0 | 4
O=C(CCC1CCN(Cc2ccc(C#CCCO)cc2)CC1)NC1CC1 | -1 | 0 | -2 | 103 | 1 | 0
Cc1cc(C)cc(N(CC(=O)NC2CCCC2)C(=O)C2(C)CC(=O)N=C3C=CC=CN32)c1 (stereo not given) | -13 | 2 | -2 | 97 | -2 | 4
Cc1cccc(NC(=O)[C@H](Cc2ccccc2)NC(=O)OCc2ccccc2)c1 | 11 | 0 | -4 | -3.4* | 8 | 4
C=CCNC(=O)N1CCC(CO)(Cc2ccc(Cl)cc2)CC1 | 3 | -2 | 2 | 107 | -5 | 0
COc1ccc(Cc2c(-c3ccccc3)nc3ccc(C)cn23)c(C)c1 | nt | nt | nt | nt | 20 | 4
CC(C)(C)[C@H](N)C(=O)N[C@H]1CCC2C3CC=C4C[C@@H](O)CC[C@]4(C)C3CC[C@@]21C (stereo not given in full) | nt | -31 | 41* | 89 | 0 | 1
COCc1cc(C)nc(N/N=C/c2ccc(-c3ccc(C(=O)O)c(Cl)c3)o2)c1C#N | -5 | nt | nt | nt | nt | nt
